Assay results from paper PMC11847724 (Neoplasia (New York, N.Y.), 2025).
Like-named read-outs stand apart in the source and are kept apart here.

Assays:
[1] = system: participants with advanced or metastatic solid tumors; type: in vivo, human
How it was run: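 Open-label, first-in-human 3 + 3 escalation in adults with recurrent, locally advanced or metastatic solid tumors lacking standard therapy. Test compound was given orally once daily from 25 up to 700 mg/day (modified Fibonacci steps) in 28-day cycles for 6 to 8 cycles, with no intrapatient escalation. The safety population was everyone dosed at least once. AEs were coded by MedDRA and graded by NCI CTCAE v4.03. DLT was assessed in cycle 1, and MTD was the highest dose with DLT in under one-third of a cohort.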

[2] = system: advanced or metastatic solid tumors; assay: Tumor response by RECIST v1.1; type: in vivo, human; conditions: RECIST v1.1, all doses
How it was run: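 Participants received daily oral test compound at 25 to 700 mg/day in 28-day cycles. Best observed response was listed per participant without statistical analysis.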

rats = conditions: highest dose administered; cited from earlier work
FAK = conditions: preclinical studies ref 9, 10; cited from earlier work

CNC(=O)c1ccccc1Nc1nc(Nc2ccc3c(c2OC)CCC[C@H](N2CCN(CCO)CC2)C3)ncc1Cl [ESK-440]
AE: Pyrexia ([1]; 350 mg/day (n = 4)): 1 (25) Number (%) of participants
AE: Vomiting ([1]; 350 mg/day (n = 4)): 1 (25) Number (%) of participants
Any AE ([1]; 350 mg/day (n = 4)): 4 (100) Number (%) of participants
Deaths ([1]; 350 mg/day (n = 4)): 0 Number (%) of participants
Grade 3-5 AE ([1]; 350 mg/day (n = 4)): 2 (50) Number (%) of participants
Other serious AEs ([1]; 350 mg/day (n = 4)): 1 (25) Number (%) of participants
Treatment-related AE ([1]; 350 mg/day (n = 4)): 3 (75) Number (%) of participants
Withdrawn from treatment due to AE ([1]; 350 mg/day (n = 4)): 1 (25) Number (%) of participants
AE: Cough ([1]; 500 mg/day (n = 6)): 1 (17) Number (%) of participants
AE: Decreased appetite ([1]; 500 mg/day (n = 6)): 2 (33) Number (%) of participants
AE: Diarrhea ([1]; 500 mg/day (n = 6)): 2 (33) Number (%) of participants
AE: Edema peripheral ([1]; 500 mg/day (n = 6)): 0 Number (%) of participants
AE: Fatigue ([1]; 500 mg/day (n = 6)): 2 (33) Number (%) of participants
AE: Nausea ([1]; 500 mg/day (n = 6)): 5 (83) Number (%) of participants
AE: Pyrexia ([1]; 500 mg/day (n = 6)): 2 (33) Number (%) of participants
AE: Vomiting ([1]; 500 mg/day (n = 6)): 5 (83) Number (%) of participants
Any AE ([1]; 500 mg/day (n = 6)): 6 (100) Number (%) of participants
Deaths ([1]; 500 mg/day (n = 6)): 0 Number (%) of participants
Grade 3-5 AE ([1]; 500 mg/day (n = 6)): 1 (17) Number (%) of participants
Other serious AEs ([1]; 500 mg/day (n = 6)): 1 (17) Number (%) of participants
Treatment-related AE ([1]; 500 mg/day (n = 6)): 5 (83) Number (%) of participants
Withdrawn from treatment due to AE ([1]; 500 mg/day (n = 6)): 2 (33) Number (%) of participants
participants reporting a DLT ([1]; 500 mg/day treatment group): 1 participants
AE: Cough ([1]; 700 mg/day (n = 5)): 0 Number (%) of participants
AE: Decreased appetite ([1]; 700 mg/day (n = 5)): 2 (40) Number (%) of participants
AE: Diarrhea ([1]; 700 mg/day (n = 5)): 1 (20) Number (%) of participants
AE: Edema peripheral ([1]; 700 mg/day (n = 5)): 1 (20) Number (%) of participants
AE: Fatigue ([1]; 700 mg/day (n = 5)): 4 (80) Number (%) of participants
AE: Nausea ([1]; 700 mg/day (n = 5)): 5 (100) Number (%) of participants
AE: Pyrexia ([1]; 700 mg/day (n = 5)): 0 Number (%) of participants
AE: Vomiting ([1]; 700 mg/day (n = 5)): 3 (60) Number (%) of participants
Any AE ([1]; 700 mg/day (n = 5)): 5 (100) Number (%) of participants
Deaths ([1]; 700 mg/day (n = 5)): 1 (20) Number (%) of participants
Grade 3-5 AE ([1]; 700 mg/day (n = 5)): 4 (80) Number (%) of participants
Other serious AEs ([1]; 700 mg/day (n = 5)): 0 Number (%) of participants
Treatment-related AE ([1]; 700 mg/day (n = 5)): 5 (100) Number (%) of participants
Withdrawn from treatment due to AE ([1]; 700 mg/day (n = 5)): 2 (40) Number (%) of participants
participants reporting a DLT ([1]; 700 mg/day treatment group): 2 participants
deaths considered by investigators related to ESK-440 ([1]; 4 deaths during study): None
AE cough ([1]; Overall (N = 32)): 16%
AE decreased appetite ([1]; Overall (N = 32)): 28%
AE diarrhea ([1]; Overall (N = 32)): 25%
AE fatigue ([1]; Overall (N = 32)): 53%
AE nausea ([1]; Overall (N = 32)): 53%
AE peripheral edema ([1]; Overall (N = 32)): 16%
AE pyrexia ([1]; Overall (N = 32)): 19%
AE vomiting ([1]; Overall (N = 32)): 38%
AE: Cough ([1]; Overall (N = 32)): 5 (16) Number (%) of participants
AE: Decreased appetite ([1]; Overall (N = 32)): 9 (28) Number (%) of participants
AE: Diarrhea ([1]; Overall (N = 32)): 8 (25) Number (%) of participants
AE: Edema peripheral ([1]; Overall (N = 32)): 5 (16) Number (%) of participants
AE: Fatigue ([1]; Overall (N = 32)): 17 (53) Number (%) of participants
AE: Nausea ([1]; Overall (N = 32)): 17 (53) Number (%) of participants
AE: Pyrexia ([1]; Overall (N = 32)): 6 (19) Number (%) of participants
AE: Vomiting ([1]; Overall (N = 32)): 12 (38) Number (%) of participants
Any AE ([1]; Overall (N = 32)): 31 (97) Number (%) of participants
Deaths ([1]; Overall (N = 32)): 4 (13) Number (%) of participants
Grade 3-5 AE ([1]; Overall (N = 32)): 15 (47) Number (%) of participants
Other serious AEs ([1]; Overall (N = 32)): 9 (28) Number (%) of participants
Withdrawn from treatment due to AE ([1]; Overall (N = 32)): 7 (22) Number (%) of participants
at least 1 AE ([1]; Overall (N = 32)): 97%
deaths reported during the study ([1]; Overall (N = 32)): 4
grade 3+ AEs ([1]; Overall (N = 32)): 47%
withdrew from treatment due to AEs ([1]; Overall (N = 32)): 22%
nature of the DLT ([1]; all 3 cases, considered related to ESK-440): grade 3 nausea
participants reporting a DLT ([1]; all dose groups): Three
changes in vital signs, ECG findings, physical exam findings, pulmonary function tests ([1]; during the study): no clinically significant changes
decline in ECOG performance status ([1]; from baseline): 13 participants
QTcF value meeting protocol-defined DLT criterion (>500 msec) ([1]; in vivo): No patient
no change from baseline in ECOG performance status ([1]; in vivo): Nineteen
SAEs considered related to ESK-440 ([1]; of SAEs in nine participants, nausea): 1
maximum tolerated dose (MTD) ([1]; oral, 28-day cycle, DLT in cycle 1): 500 mg/day
best overall response: stable disease [2]: 7 participants
complete or partial response [2]: No participant
highest non-severely toxic dose (HNSTD) (rats): 30 mg/kg
potency (FAK): low nanomolar
